The record followed here is PMC10454840 (Drug Design, Development and Therapy, 2023).

Series [1] deals with E. granulosus s.s. PSCs. The series can be described thus: In vitro drug treatment of PSCs, viability by 1% eosin staining. The format is cell-based, Echinococcus granulosus sensu stricto. Particulars: Echinococcus granulosus, 48 h, read-out: viability of PSCs. The method, boiled down:
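Protoscoleces came from sheep cysts. They were washed in PBS, digested with 1% pepsin for 30 min and cultured in RPMI 1640 with 10% FBS and penicillin/streptomycin at 37 °C, 5% CO2 for 3 days, with viability above 98%. Wells held 200 PSCs. Compounds came from 20 mM DMSO stocks, at 40 μM final for screening, then 40–240 μM. The control was 1% DMSO. After 48 h, 1% eosin marked dead PSCs red. Three independent experiments, mean ± S.D.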

Series [2] has as its system cysts from E. granulosus s.s.-infected mice. The series can be described thus: TEM observation of cysts from treated infected mice. The series is classed as in vivo, Kunming mice. To be noted: 50 mg/kg, oral, 28 days. The essentials: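 Female Kunming mice, 8 weeks old, were infected intraperitoneally with 50 in vitro-derived microcysts. Infection was confirmed by B-mode ultrasound at 6 months, and mice were randomised into groups of 6. Test compound was given in 0.5% CMC-Na by daily oral gavage (0.1 mL/10 g) for 28 days against a vehicle control. Peritoneal cysts were isolated, and randomly selected cysts were examined by TEM.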

The subject of series [3] is E. granulosus s.s.-infected mice. The series can be described thus: Drug treatment of E. granulosus s.s.-infected mice, cyst weight. The series is classed as in vivo, Kunming mice. Particulars: 50 mg/kg/day oral, 28 days.
Series [4] has as its system PC12 cells. The series can be described thus: Hoechst 33342 staining assay of PC12 cell apoptosis. To be noted: 200 μM, 48 h. The series is classed as cell-based. The method, boiled down:
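PC12 cells seeded at 1×10^5/well in 6-well plates and grown at 37 °C, 5% CO2 to 70–80% confluence. Test compound at 200 μM for 48 h, with a DMSO control group. Medium removed, Hoechst staining solution added for 30 min at 37 °C, cells washed three times with PBS, and nuclear morphology viewed by inverted fluorescence microscopy.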

The test system of series [5] is PC12 cells. The series can be described thus: MTT cytotoxicity assay in PC12 cells. Particulars: 200 μM, 48 h. The series is classed as cell-based. The essentials: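 PC12 cells in log phase were grown in RPMI 1640 with 10% horse serum, 5% FBS and penicillin/streptomycin, then seeded at 1×10^4 per well and settled for 12 h at 37 °C, 5% CO2. Compounds were added at 6.25–200 μM final, in triplicate, with a DMSO control, for 48 h. Serum-free medium plus MTT followed for 4 h, then formazan lysate and absorbance at 570 nm. Inhibition = [1−(ODtreated−ODblank)/(ODcontrol−ODblank)]×100%.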
In general terms: Formazan colour is commonly taken as a measure of viable cells.

Series [6] is described as follows: Acute toxicity study in mice. To be noted: both, Kunming, mouse, in vivo, po, single oral dose.

For the molecule `CCCSc1ccc2nc(NC(=O)OC)[nH]c2c1` [ABZ, Albendazole], the viability at 40 µM in series [1] was 94.8 ± 5%. Besides, the “cyst ultrastructure (TEM)” value in series [2] was “fewer microtriches and an unclear germinal layer structure but clear nuclei”.

With `COc1ccc2c(c1)[nH]c1c(C)nccc12` [HM, 7-methoxy-1-methyl-9H-pyrido[3,4-b] indole], the viability at 40 µM in series [1] stood at 94.7 ± 4.52%. In addition, the cyst weight in series [3] is 6.53 ± 1.56 g. For the same molecule, the “PC12 cell nuclei / morphology (apoptosis)” value in series [4] was “reduced number of cells with varying morphological sizes and significantly denser granules or bright blue fluorescence”. In series [5], the “PC12 cell viability inhibition” value turned out to be 87.02 ± 5.65%. Further, the 50% lethal dose (LD50) at 14 days in series [6] is 447 mg/kg. Also, in series [2], the “cyst ultrastructure (TEM)” value was “fewer microtriches and an unclear germinal layer structure but clear nuclei”.

One may read the viability as the share of living cells, or the viability signal relative to a control. A word on the LD50: it is the dose at which mortality reaches 50%. Low readings indicate greater toxicity, high ones lower toxicity.
